# Measurements: ChEMBL document CHEMBL1221337, “The unsaturated acyclic nucleoside analogues bearing a sterically constrained (Z)-4'-benzamido-2'-butenyl moiety: Synthesis, X-ray crystal structure study, cytostatic and antiviral activity evaluations” (Bioorg Med Chem, 2010)
# The source made the active and inactive calls. The calls are words filed in the database; no cut-off is given here.
# Tested on: Coxsackievirus B4
# Assay: Antiviral activity against Coxsackievirus B4 infected in Vero cells assessed as inhibition of virus-induced cytopathicity
# Type: functional, organism-based
# Settings: not given
# In short: (§1)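 Confluent cell monolayers in 96-well plates were inoculated with 100 CCID50 of virus. After 1 h adsorption, residual virus was removed. Cultures were then incubated with test compound at varying concentrations (200, 40, 8... µM). Viral cytopathicity was scored once it reached completion in untreated infected controls. Host cells: HEL for HSV-1 KOS and HSV-2 G; Vero for the Vero lines; HeLa for the HeLa lines.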
row,SMILES,inhibition
1,Nc1ccn(C/C=C\CNC(=O)c2ccccc2)c(=O)n1,inactive
2,Cc1cn(C/C=C\CNC(=O)c2ccccc2)c(=O)[nH]c1=O,inactive

# Tested on: MIA PaCa-2
# Assay: Cytotoxicity against human MIAPaCa2 cells after 72 hrs by MTT assay
# Type: functional, cell-based
# Settings: MIA PaCa-2, 72 h
# In short: (§2)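 Adherent cells were plated at 3000–6000 cells/well on day 0, according to doubling time. Compound was added as five 10-fold dilutions (1 × 10⁻⁸–1 × 10⁻⁴ M), with DMSO ≤0.1%, and incubated 72 h. Read-out was MTT absorbance converted to percentage growth versus untreated wells on the same plate. IC50 was obtained by linear regression between bracketing concentrations; the highest concentration was reported as ">" if not reached. Quadruplicates, three experiments.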
row,SMILES,IC50 [µM]
1,Nc1ccn(C/C=C\CNC(=O)c2ccccc2)c(=O)n1,> 100
2,Cc1cn(C/C=C\CNC(=O)c2ccccc2)c(=O)[nH]c1=O,> 100

# Tested on: Vesicular stomatitis virus
# Assay: Antiviral activity against Vesicular stomatitis virus infected in HEL cells assessed as inhibition of virus-induced cytopathicity
# Type: functional, organism-based
# Settings: not given
row,SMILES,inhibition
1,Nc1ccn(C/C=C\CNC(=O)c2ccccc2)c(=O)n1,inactive
2,Cc1cn(C/C=C\CNC(=O)c2ccccc2)c(=O)[nH]c1=O,inactive

# Tested on: MDCK
# Assay: Cytotoxicity against MDCK cells assessed as cell viability after 3 days by coulter counting
# Type: cell-based, Canis lupus familiaris
# Settings: dog, 72 h
row,SMILES,Activity
1,Nc1ccn(C/C=C\CNC(=O)c2ccccc2)c(=O)n1,Non-toxic
2,Cc1cn(C/C=C\CNC(=O)c2ccccc2)c(=O)[nH]c1=O,Non-toxic

# Tested on: Human alphaherpesvirus 1
# Assay: Antiviral activity against HSV1 KOS infected in HEL cells assessed as inhibition of virus-induced cytopathicity
# Type: functional, organism-based
# Settings: not given
# In short: as §1
row,SMILES,inhibition
1,Nc1ccn(C/C=C\CNC(=O)c2ccccc2)c(=O)n1,inactive
2,Cc1cn(C/C=C\CNC(=O)c2ccccc2)c(=O)[nH]c1=O,inactive

# Tested on: Human alphaherpesvirus 2
# Assay: Antiviral activity against HSV2 G infected in HEL cells assessed as inhibition of virus-induced cytopathicity
# Type: functional, organism-based
# Settings: strain G
# In short: as §1
row,SMILES,inhibition
1,Nc1ccn(C/C=C\CNC(=O)c2ccccc2)c(=O)n1,inactive
2,Cc1cn(C/C=C\CNC(=O)c2ccccc2)c(=O)[nH]c1=O,inactive

# Tested on: HEL
# Assay: Cytotoxicity against HEL cells assessed as cell viability after 3 days by coulter counting
# Type: cell-based
# Settings: human, 72 h
# In short: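 HEL cells were seeded at 5 × 10³ cells/well and allowed to proliferate 24 h. Medium with test compound at different concentrations was then added, and cells were incubated 3 days at 37 °C. Cell number was counted by Coulter counter. CC50 (50% reduction in cell number versus untreated controls) was read from plots of cell number (% of control) against concentration.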
row,SMILES,Activity
1,Nc1ccn(C/C=C\CNC(=O)c2ccccc2)c(=O)n1,Non-toxic
2,Cc1cn(C/C=C\CNC(=O)c2ccccc2)c(=O)[nH]c1=O,Non-toxic

# Tested on: not listed separately
# Assay: Cytotoxicity against human WI38 cells after 72 hrs by MTT assay
# Type: cell-based
# Settings: WI-38, 72 h
# In short: as §2
row,SMILES,IC50 [µM]
1,Nc1ccn(C/C=C\CNC(=O)c2ccccc2)c(=O)n1,4.2
2,Cc1cn(C/C=C\CNC(=O)c2ccccc2)c(=O)[nH]c1=O,4.3

# Tested on: Vero
# Assay: Cytotoxicity against african green monkey Vero cells assessed as cell viability after 3 days by coulter counting
# Type: cell-based
# Settings: chlorocebus sabaeus, 72 h
row,SMILES,Activity
1,Nc1ccn(C/C=C\CNC(=O)c2ccccc2)c(=O)n1,Non-toxic
2,Cc1cn(C/C=C\CNC(=O)c2ccccc2)c(=O)[nH]c1=O,Non-toxic

# Tested on: Sindbis virus
# Assay: Antiviral activity against Sindbis virus infected in Vero cells assessed as inhibition of virus-induced cytopathicity
# Type: functional, organism-based
# Settings: not given
# In short: as §1
row,SMILES,inhibition
1,Nc1ccn(C/C=C\CNC(=O)c2ccccc2)c(=O)n1,inactive
2,Cc1cn(C/C=C\CNC(=O)c2ccccc2)c(=O)[nH]c1=O,inactive

# Tested on: Mammalian orthoreovirus 1
# Assay: Antiviral activity against Reovirus 1 infected in Vero cells assessed as inhibition of virus-induced cytopathicity
# Type: functional, organism-based
# Settings: not given
# In short: as §1
row,SMILES,inhibition
1,Nc1ccn(C/C=C\CNC(=O)c2ccccc2)c(=O)n1,inactive
2,Cc1cn(C/C=C\CNC(=O)c2ccccc2)c(=O)[nH]c1=O,inactive

# Tested on: Respiratory syncytial virus
# Assay: Antiviral activity against Respiratory syncytial virus infected in human HeLa cells assessed as inhibition of virus-induced cytopathicity
# Type: functional, organism-based
# Settings: not given
# In short: as §1
row,SMILES,inhibition
1,Nc1ccn(C/C=C\CNC(=O)c2ccccc2)c(=O)n1,inactive
2,Cc1cn(C/C=C\CNC(=O)c2ccccc2)c(=O)[nH]c1=O,inactive

# Tested on: SK-BR-3
# Assay: Cytotoxicity against human SK-BR-3 cells after 72 hrs by MTT assay
# Type: functional, cell-based
# Settings: SK-BR-3, 72 h
# In short: as §2
row,SMILES,IC50 [µM]
1,Nc1ccn(C/C=C\CNC(=O)c2ccccc2)c(=O)n1,72
2,Cc1cn(C/C=C\CNC(=O)c2ccccc2)c(=O)[nH]c1=O,> 100

# Tested on: HeLa
# Assay: Cytotoxicity against human HeLa cells assessed as cell viability after 3 days by coulter counting
# Type: cell-based
# Settings: 72 h
row,SMILES,Activity
1,Nc1ccn(C/C=C\CNC(=O)c2ccccc2)c(=O)n1,Non-toxic
2,Cc1cn(C/C=C\CNC(=O)c2ccccc2)c(=O)[nH]c1=O,Non-toxic

# Tested on: Human respirovirus 3
# Assay: Antiviral activity against Parainfluenza 3 infected in Vero cells assessed as inhibition of virus-induced cytopathicity
# Type: functional, organism-based
# Settings: not given
# In short: as §1
row,SMILES,inhibition
1,Nc1ccn(C/C=C\CNC(=O)c2ccccc2)c(=O)n1,inactive
2,Cc1cn(C/C=C\CNC(=O)c2ccccc2)c(=O)[nH]c1=O,inactive

# Tested on: HeLa
# Assay: Cytotoxicity against human HeLa cells after 72 hrs by MTT assay
# Type: functional, cell-based
# Settings: not given
# In short: as §2
row,SMILES,IC50 [µM]
1,Nc1ccn(C/C=C\CNC(=O)c2ccccc2)c(=O)n1,> 100
2,Cc1cn(C/C=C\CNC(=O)c2ccccc2)c(=O)[nH]c1=O,> 100

# Tested on: Coxsackievirus B4
# Assay: Antiviral activity against Coxsackievirus B4 infected in human HeLa cells assessed as inhibition of virus-induced cytopathicity
# Type: functional, organism-based
# Settings: not given
# In short: as §1
row,SMILES,inhibition
1,Nc1ccn(C/C=C\CNC(=O)c2ccccc2)c(=O)n1,inactive
2,Cc1cn(C/C=C\CNC(=O)c2ccccc2)c(=O)[nH]c1=O,inactive

# Tested on: Vesicular stomatitis virus
# Assay: Antiviral activity against Vesicular stomatitis virus infected in human HeLa cells assessed as inhibition of virus-induced cytopathicity
# Type: functional, organism-based
# Settings: not given
# In short: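 Confluent HeLa cultures were infected with 100 CCID50 of virus. Unadsorbed virus was removed after 1 h, and compound was added at serial concentrations (200, 40, 8…). Viral cytopathic effect was read when untreated virus-infected control wells reached full cytopathicity.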
row,SMILES,inhibition
1,Nc1ccn(C/C=C\CNC(=O)c2ccccc2)c(=O)n1,inactive
2,Cc1cn(C/C=C\CNC(=O)c2ccccc2)c(=O)[nH]c1=O,inactive

# Tested on: Influenza A virus
# Assay: Antiviral activity against influenza A virus H1N1; H3N2 infected in MDCK cells assessed as inhibition of virus-induced cytopathicity
# Type: functional, organism-based
# Settings: not given
# In short: (§3)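 MDCK cells, nearly confluent in microtiter plates, were infected with 100 CCID50 per well. After 1 h adsorption, the inoculum was washed off. Cells were incubated with graded compound concentrations (200, 40, 8…). Cytopathicity was recorded at completion in untreated infected controls.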
row,SMILES,inhibition
1,Nc1ccn(C/C=C\CNC(=O)c2ccccc2)c(=O)n1,inactive
2,Cc1cn(C/C=C\CNC(=O)c2ccccc2)c(=O)[nH]c1=O,inactive

# Tested on: Vaccinia virus
# Assay: Antiviral activity against Vaccinia virus infected in HEL cells assessed as inhibition of virus-induced cytopathicity
# Type: functional, organism-based
# Settings: Orthopoxvirus vaccinia
row,SMILES,inhibition
1,Nc1ccn(C/C=C\CNC(=O)c2ccccc2)c(=O)n1,inactive
2,Cc1cn(C/C=C\CNC(=O)c2ccccc2)c(=O)[nH]c1=O,inactive

# Tested on: Punta Toro virus
# Assay: Antiviral activity against Punta Toro virus infected in Vero cells assessed as inhibition of virus-induced cytopathicity
# Type: functional, organism-based
# Settings: not given
# In short: as §1
row,SMILES,inhibition
1,Nc1ccn(C/C=C\CNC(=O)c2ccccc2)c(=O)n1,inactive
2,Cc1cn(C/C=C\CNC(=O)c2ccccc2)c(=O)[nH]c1=O,inactive

# Tested on: SW-620
# Assay: Cytotoxicity against human SW620 cells after 72 hrs by MTT assay
# Type: functional, cell-based
# Settings: SW-620, 72 h
# In short: as §2
row,SMILES,IC50 [µM]
1,Nc1ccn(C/C=C\CNC(=O)c2ccccc2)c(=O)n1,> 100
2,Cc1cn(C/C=C\CNC(=O)c2ccccc2)c(=O)[nH]c1=O,> 100

# Tested on: Influenza B virus
# Assay: Antiviral activity against influenza B virus infected in MDCK cells assessed as inhibition of virus-induced cytopathicity
# Type: functional, organism-based
# Settings: not given
# In short: as §3
row,SMILES,inhibition
1,Nc1ccn(C/C=C\CNC(=O)c2ccccc2)c(=O)n1,inactive
2,Cc1cn(C/C=C\CNC(=O)c2ccccc2)c(=O)[nH]c1=O,inactive

# Tested on: HEp-2
# Assay: Cytotoxicity against human Hep2 cells after 72 hrs by MTT assay
# Type: functional, cell-based
# Settings: HEp-2, 72 h
# In short: as §2
row,SMILES,IC50 [µM]
1,Nc1ccn(C/C=C\CNC(=O)c2ccccc2)c(=O)n1,> 100
2,Cc1cn(C/C=C\CNC(=O)c2ccccc2)c(=O)[nH]c1=O,> 100

# Tested on: MCF7
# Assay: Cytotoxicity against human MCF7 cells after 72 hrs by MTT assay
# Type: functional, cell-based
# Settings: MCF7, 72 h
# In short: as §2
row,SMILES,IC50 [µM]
1,Nc1ccn(C/C=C\CNC(=O)c2ccccc2)c(=O)n1,31.4
2,Cc1cn(C/C=C\CNC(=O)c2ccccc2)c(=O)[nH]c1=O,> 100
